{
  "source": "paper PMC11610768",
  "about": "(The AAPS journal, 2023)",
  "key": {"ccK18": {"system": "ccK18", "experiment": "ccK18 quantification in mouse plasma", "assay_type": "in vivo, mice", "conditions": "single IV dose 10 mg/kg, 2–4 h after dosing; vehicle approx 700 U/L"}, "[1]": {"assay_type": "in vivo, mice", "method_in_brief": "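Tumour-bearing nude mice (intraperitoneal SKOV3) received 60 mg/kg oral daily for 7 days in 30% Kolliphor HS 15. Saphenous blood was taken at 1, 4, 6, 8, 12 h after the first dose and at troughs 24–144 h, with 3 mice per point in rotating subgroups. Tissues were taken after the last dose. For HPLC-UV, plasma or tissue homogenate (3 mL/g phosphate buffer, pH 7.4) plus internal standard underwent acetonitrile precipitation, centrifugation and filtration. LLOQ 5 ng/mL; values given as mean ± SD.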"}, "xenograft tumor models": {"system": "xenograft tumor models", "conditions": "60 mg/kg QD; cited from earlier work"}, "mortalin": {"system": "mortalin", "experiment": "Western blot of total mortalin in ovarian cancer cells", "assay_type": "cell-based, human"}, "colorectal tumors": {"system": "colorectal tumors", "conditions": "APCmin/+ mouse, cited from earlier work"}, "[2]": {"conditions": "animal models; cited from earlier work"}, "[3]": {"conditions": "single oral dose study, tumor-bearing mice; cited from earlier work"}, "[4]": {"system": "cyclin D1 in SKOV3 tumors", "experiment": "Cyclin D1 in SKOV3 xenograft tumors", "assay_type": "in vivo, mice", "conditions": "60 mg/kg oral once daily, observed at 12 h", "method_in_brief": "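Female athymic nude mice (Foxn1nu, 6–8 weeks) were given intraperitoneal SKOV3-luc cells, and tumours were confirmed after about 3 weeks. Dosing: 60 mg/kg oral, daily for 7 days, as a suspension in 30% Kolliphor HS 15 (6 mg/mL, 10 mL/kg); vehicle controls, n = 3. Tumours were taken after the last dose; archived 24-h single-dose tumours were also used. Lysate (5 µg protein) run in a total cyclin D1 sandwich ELISA in duplicate, read at OD 450 nm.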"}, "cyclin D1 in SKOV3 cells": {"system": "cyclin D1 in SKOV3 cells", "experiment": "Concentration- and time-dependent changes in cyclin D1 in SKOV3 cells", "assay_type": "cell-based, human", "method_in_brief": "(§1)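 Cells grown in RPMI 1640 with 10% FBS and 1% antibiotic-antimycotic, seeded overnight at 37°C, 5% CO2, then exposed to test compound (DMSO) at 0–15 µM for 24 h. SKOV3 only: 2–24 h time course at 2.5 and 10 µM, and washout after 24 h at 10 µM with recovery at 4, 8, 24 h. Cyclin D1 measured by sandwich ELISA (5 µg protein, duplicates, OD 450 nm) and by western blot (20 µg lysate, β-actin reprobe).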"}, "cyclin D1 in A2780 cells": {"system": "cyclin D1 in A2780 cells", "experiment": "Concentration-dependent changes in cyclin D1 in A2780 cells", "assay_type": "cell-based, human", "conditions": "24 h exposure, 1-15 µM, ELISA", "method_in_brief": "as §1"}, "[5]": {"conditions": "60 mg/kg oral once daily for seven days"}, "[6]": {"conditions": "60 mg/kg oral once daily, at 1 h"}},
  "note": "Where two headings read alike, the source gives them in different places.",
  "data": [
    {"smiles": "CC1(C)CC(C)(C)c2cc(NC(=S)Nc3ccc([N+](=O)[O-])cc3)ccc2S1", "note": "[SHetA2]", "values": [
      {"measurement": "peak plasma ccK18 level", "setting": "ccK18", "result": 913, "unit": "U/L"},
      {"measurement": "accumulation of the drug in plasma", "setting": "[1]; [5]", "result": "No significant accumulation"},
      {"measurement": "mean trough concentrations in the plasma", "setting": "[1]; [5]", "result": "18.8 ± 6.6", "unit": "ng/mL"},
      {"measurement": "peak tumor concentration", "setting": "[1]; [6]", "result": "around 4,000 ng/ml"},
      {"measurement": "peak tumor concentration (equivalent)", "setting": "[1]; [6]", "result": "~ 10 µM"},
      {"measurement": "antitumor activity", "setting": "xenograft tumor models", "result": "40–60%"},
      {"measurement": "effect on total mortalin levels", "setting": "mortalin", "result": "no effect"},
      {"measurement": "reduction of cyclin D1 in the tumors", "setting": "colorectal tumors; 30 mg/kg QD", "result": 50, "unit": "%"},
      {"measurement": "reduction of cyclin D1 in the tumors", "setting": "colorectal tumors; 60 mg/kg QD", "result": 90, "unit": "%"},
      {"measurement": "reduction of incidence of colorectal tumors", "setting": "colorectal tumors; QD doses of 30 or 60 mg/kg", "result": "over 50%"},
      {"measurement": "adverse effects in genetic toxicology assays and toxicity tests", "setting": "[2]", "result": "no adverse effects observed"},
      {"measurement": "elimination half-life", "setting": "[3]", "result": 4.5, "unit": "h"},
      {"measurement": "maximum reduction in cyclin D1 in tumor", "setting": "[4]", "result": "~ 70%"},
      {"measurement": "cyclin D1 level restored, of baseline", "setting": "cyclin D1 in SKOV3 cells; 24 h after drug removal, after 24 h exposure to 10 µM", "result": "over 80%"},
      {"measurement": "IC50", "setting": "cyclin D1 in SKOV3 cells; Homo sapiens, SK-OV-3, read-out: IC50 of cyclin D1 reduction", "result": "4 to 5", "unit": "µM"},
      {"measurement": "maximum inhibition of cyclin D1 levels", "setting": "cyclin D1 in SKOV3 cells; SKOV3 cells, 24 h exposure, 1-15 µM, ELISA", "result": "~ 70%"},
      {"measurement": "time at which cyclin D1 levels began to recover after drug removal", "setting": "cyclin D1 in SKOV3 cells; after 24 h exposure to 10 µM, drug removed from culture medium", "result": 4, "unit": "h"},
      {"measurement": "cyclin D1 reduction / inhibition observed", "setting": "cyclin D1 in SKOV3 cells; cancer cells (cell line not named at the place), dose-dependent", "result": "up to 70%"},
      {"measurement": "maximum inhibition of cyclin D1 levels", "setting": "cyclin D1 in A2780 cells", "result": "~ 80%"}
    ]}
  ]
}
